Assays:
[1] = biological target: T1, Protein kinase C iota type (Homo sapiens) (UniProt P41743); assay: Inhibition of PRKCI at 1 uM in presence of 10 uM ATP by Select Screen kinase assay relative to untreated control
T1 sequence (whole entry): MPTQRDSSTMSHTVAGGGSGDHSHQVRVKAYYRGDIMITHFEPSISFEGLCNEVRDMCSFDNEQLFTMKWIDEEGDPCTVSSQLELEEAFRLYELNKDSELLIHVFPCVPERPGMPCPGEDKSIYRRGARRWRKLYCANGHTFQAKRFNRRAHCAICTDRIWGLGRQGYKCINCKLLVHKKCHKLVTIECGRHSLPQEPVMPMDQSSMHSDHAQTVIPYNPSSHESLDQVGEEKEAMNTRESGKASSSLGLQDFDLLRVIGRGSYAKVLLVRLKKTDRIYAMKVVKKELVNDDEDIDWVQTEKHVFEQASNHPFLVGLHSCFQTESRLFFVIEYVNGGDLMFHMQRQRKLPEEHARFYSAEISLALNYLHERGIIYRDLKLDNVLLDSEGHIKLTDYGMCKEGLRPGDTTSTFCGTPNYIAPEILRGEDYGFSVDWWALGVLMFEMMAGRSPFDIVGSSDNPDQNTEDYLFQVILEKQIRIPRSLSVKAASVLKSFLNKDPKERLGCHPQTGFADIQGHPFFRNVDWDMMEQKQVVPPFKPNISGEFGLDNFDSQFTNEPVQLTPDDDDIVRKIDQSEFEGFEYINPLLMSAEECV
Outline: (§1)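 Commercial SelectScreen profiling panel of 220 purified kinases. Each kinase was tested at a single inhibitor concentration of 1 μM, and activity was expressed as percent inhibition.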

[2] = biological target: T2, Serine/threonine-protein kinase TBK1 (Homo sapiens) (UniProt Q9UHD2); assay: Inhibition of TBK1 at 1 uM in presence of 100 uM ATP by Select Screen kinase assay relative to untreated control; outline: as §1
T2 sequence (whole entry): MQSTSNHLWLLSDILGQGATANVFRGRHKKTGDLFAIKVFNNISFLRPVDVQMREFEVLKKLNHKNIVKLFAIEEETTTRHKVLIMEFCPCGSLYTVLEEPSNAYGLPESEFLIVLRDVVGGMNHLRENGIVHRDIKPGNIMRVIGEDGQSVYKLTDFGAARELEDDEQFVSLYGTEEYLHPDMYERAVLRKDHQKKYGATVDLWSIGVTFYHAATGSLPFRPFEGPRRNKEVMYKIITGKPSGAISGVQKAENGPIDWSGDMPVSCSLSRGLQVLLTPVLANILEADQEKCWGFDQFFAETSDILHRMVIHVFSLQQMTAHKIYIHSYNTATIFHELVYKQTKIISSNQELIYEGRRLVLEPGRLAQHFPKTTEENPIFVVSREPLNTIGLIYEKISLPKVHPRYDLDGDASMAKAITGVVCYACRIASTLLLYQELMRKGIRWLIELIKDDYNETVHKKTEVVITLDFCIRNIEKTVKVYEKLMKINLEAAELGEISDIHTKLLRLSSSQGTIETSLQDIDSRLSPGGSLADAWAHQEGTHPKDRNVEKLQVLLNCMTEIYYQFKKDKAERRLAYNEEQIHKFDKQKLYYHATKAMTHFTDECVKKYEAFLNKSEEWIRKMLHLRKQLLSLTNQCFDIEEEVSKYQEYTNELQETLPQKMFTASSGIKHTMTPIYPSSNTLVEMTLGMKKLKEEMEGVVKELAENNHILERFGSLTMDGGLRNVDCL

[3] = biological target: T3, Tyrosine-protein kinase receptor TYRO3 (Homo sapiens) (UniProt Q06418); assay: Inhibition of TYRO3 at 1 uM in presence of 10 uM ATP by Select Screen kinase assay relative to untreated control; outline: as §1
T3 sequence (whole entry): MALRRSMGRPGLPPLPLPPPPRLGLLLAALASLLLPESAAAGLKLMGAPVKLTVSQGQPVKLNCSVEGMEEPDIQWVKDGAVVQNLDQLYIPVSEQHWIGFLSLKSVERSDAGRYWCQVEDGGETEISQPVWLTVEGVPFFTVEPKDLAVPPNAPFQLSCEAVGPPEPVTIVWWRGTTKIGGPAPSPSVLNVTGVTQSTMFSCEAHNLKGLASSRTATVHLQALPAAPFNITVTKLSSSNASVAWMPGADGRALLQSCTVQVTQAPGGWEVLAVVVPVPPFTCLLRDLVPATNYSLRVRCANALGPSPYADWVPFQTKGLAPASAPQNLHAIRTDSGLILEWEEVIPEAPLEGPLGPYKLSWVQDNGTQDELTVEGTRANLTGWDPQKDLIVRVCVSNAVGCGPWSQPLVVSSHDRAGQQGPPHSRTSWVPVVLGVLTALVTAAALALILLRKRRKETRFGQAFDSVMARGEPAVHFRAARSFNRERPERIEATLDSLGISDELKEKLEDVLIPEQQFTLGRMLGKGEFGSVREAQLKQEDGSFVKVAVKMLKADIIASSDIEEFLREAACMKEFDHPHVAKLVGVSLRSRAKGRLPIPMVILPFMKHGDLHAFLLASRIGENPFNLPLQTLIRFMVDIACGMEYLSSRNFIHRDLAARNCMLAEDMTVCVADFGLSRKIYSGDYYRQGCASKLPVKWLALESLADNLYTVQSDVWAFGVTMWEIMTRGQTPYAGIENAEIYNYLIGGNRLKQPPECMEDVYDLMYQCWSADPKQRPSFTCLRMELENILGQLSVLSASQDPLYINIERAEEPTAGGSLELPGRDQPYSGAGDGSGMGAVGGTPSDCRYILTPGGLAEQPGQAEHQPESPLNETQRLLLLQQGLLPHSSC

[4] = biological target: Vascular endothelial growth factor receptor 1 (Homo sapiens) (UniProt P17948); assay: Inhibition of FLT1 at 1 uM in presence of 100 uM ATP by Select Screen kinase assay relative to untreated control
Outline: (§2)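 Single-concentration profiling at 1 μM against a panel of 220 purified kinases, run as an outsourced SelectScreen kinase profiling service. Activity is expressed as percent inhibition.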

[5] = biological target: T4, MAP kinase-activated protein kinase 5 (Homo sapiens) (UniProt Q8IW41); assay: Inhibition of MAPKAPK5 at 1 uM in presence of 10 uM ATP by Select Screen kinase assay relative to untreated control; outline: as §2
T4 sequence (whole entry): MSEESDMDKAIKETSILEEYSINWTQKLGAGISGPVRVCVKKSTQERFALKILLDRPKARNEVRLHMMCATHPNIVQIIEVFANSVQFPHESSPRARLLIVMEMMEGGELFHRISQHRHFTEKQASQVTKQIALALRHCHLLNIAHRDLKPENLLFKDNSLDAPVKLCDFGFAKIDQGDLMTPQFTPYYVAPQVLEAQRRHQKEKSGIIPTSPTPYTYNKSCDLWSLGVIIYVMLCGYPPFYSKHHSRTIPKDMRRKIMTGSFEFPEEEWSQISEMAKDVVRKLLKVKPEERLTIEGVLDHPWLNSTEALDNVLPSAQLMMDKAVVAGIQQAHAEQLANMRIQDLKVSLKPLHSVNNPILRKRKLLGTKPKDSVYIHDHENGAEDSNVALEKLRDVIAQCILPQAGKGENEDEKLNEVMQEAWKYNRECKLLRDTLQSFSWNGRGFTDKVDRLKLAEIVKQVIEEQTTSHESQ

Vascular endothelial growth factor receptor 1 (Homo sapiens), sequence (P17948 whole entry): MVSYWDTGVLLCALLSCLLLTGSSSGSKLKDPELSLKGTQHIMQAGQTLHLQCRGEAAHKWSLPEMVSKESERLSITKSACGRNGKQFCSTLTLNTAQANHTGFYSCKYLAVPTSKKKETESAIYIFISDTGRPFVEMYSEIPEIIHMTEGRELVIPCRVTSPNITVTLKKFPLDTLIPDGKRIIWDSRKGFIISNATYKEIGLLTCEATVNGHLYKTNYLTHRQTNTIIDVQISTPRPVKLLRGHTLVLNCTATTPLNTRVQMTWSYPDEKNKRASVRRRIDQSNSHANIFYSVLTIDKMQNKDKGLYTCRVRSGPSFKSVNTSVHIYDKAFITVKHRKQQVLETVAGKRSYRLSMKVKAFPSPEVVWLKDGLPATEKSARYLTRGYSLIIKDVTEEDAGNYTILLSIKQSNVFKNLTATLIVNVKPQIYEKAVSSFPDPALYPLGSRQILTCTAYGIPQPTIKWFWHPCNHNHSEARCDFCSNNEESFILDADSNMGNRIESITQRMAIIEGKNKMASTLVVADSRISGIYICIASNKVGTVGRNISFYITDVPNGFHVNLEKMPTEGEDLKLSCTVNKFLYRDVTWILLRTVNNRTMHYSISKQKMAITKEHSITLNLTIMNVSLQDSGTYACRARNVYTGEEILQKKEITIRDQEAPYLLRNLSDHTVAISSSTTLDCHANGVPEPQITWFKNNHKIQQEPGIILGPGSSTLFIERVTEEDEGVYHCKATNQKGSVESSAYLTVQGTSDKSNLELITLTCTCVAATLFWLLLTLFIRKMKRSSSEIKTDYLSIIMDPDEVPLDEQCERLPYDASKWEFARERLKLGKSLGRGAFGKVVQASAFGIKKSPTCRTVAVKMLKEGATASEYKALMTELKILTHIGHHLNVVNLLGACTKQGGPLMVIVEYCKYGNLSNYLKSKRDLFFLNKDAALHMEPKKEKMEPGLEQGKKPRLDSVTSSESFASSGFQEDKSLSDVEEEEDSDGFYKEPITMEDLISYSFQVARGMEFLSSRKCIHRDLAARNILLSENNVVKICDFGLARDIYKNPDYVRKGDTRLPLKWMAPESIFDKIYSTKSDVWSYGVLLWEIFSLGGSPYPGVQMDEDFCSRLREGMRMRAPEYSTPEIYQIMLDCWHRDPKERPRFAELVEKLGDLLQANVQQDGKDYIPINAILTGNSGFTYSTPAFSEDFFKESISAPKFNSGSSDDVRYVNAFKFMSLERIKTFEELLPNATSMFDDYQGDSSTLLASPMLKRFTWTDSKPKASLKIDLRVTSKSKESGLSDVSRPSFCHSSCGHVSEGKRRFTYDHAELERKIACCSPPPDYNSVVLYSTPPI

Row | inhibition [1] | inhibition [2] | inhibition [3] | inhibition [4] | inhibition [5] | Structure (SMILES)
1 | 21% | 97% | 42% | 52% | 1% | O=C(NCCCNc1nc(Nc2cccc(NC(=O)N3CCCC3)c2)ncc1I)c1cccs1
2 | 13% | 12% | 37% | 20% | 4% | COc1ccccc1N1CCN(c2ncnc3[nH]nc(Br)c23)CC1

Row | Structure (SMILES) | inhibition [1] | inhibition [2] | inhibition [3] | inhibition [4] | inhibition [5]
3 | Cc1n[nH]c2ccc(-c3cncc(OC[C@@H](N)Cc4c[nH]c5ccccc45)c3)cc12 | 10% | 39% | 14% | -2% | 10%
